Data as given in ChEMBL document CHEMBL2346577, “Isolation, structure, and biological activity of Phaeofungin, a cyclic lipodepsipeptide from a Phaeosphaeria sp. Using the Genome-Wide Candida albicans Fitness Test” (J Nat Prod, 2013).
In brackets after ≈: the same amount, converted by molar mass. Activity calls are given as the source filed them. The rule behind the calls is not given here. Numbered stars: 1 amine (or outer) side, 2 acyl side, 3 side chain; on linkers, the order of the positions; unused ones are H or OH. Bridge positions count the residues as written; N and C are the ends. Square brackets hold non-standard residues; d marks the D form. Peptide text beside a SMILES is read from it. * marks the point of attachment. ξ: configuration not given here. X2 = CCCCCCCCCCCCC(C)C(CC(=O)[*:1])O[*:2]; X1 = CCCCCCCCCCCCC(C)(O)C(O)CC(=O)*; ξhSer = NC(CCO)C(=O)O

Columns and labels:
[1] = tested on: Staphylococcus aureus; test: Antimicrobial activity against Staphylococcus aureus MB2865 assessed as inhibition of microbial growth after 24 hrs; assay type: functional; settings: MB2865, 24 h
[2] = tested on: Trichophyton mentagrophytes; test: Antifungal activity against Trichophyton mentagrophytes MF7004 assessed as inhibition of fungal growth after 96 hrs; assay type: functional; settings: MF7004, 96 h
Outline: (§1)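 Whole-cell growth assay with incubation of 24 h for most strains, 48 h for A. fumigatus and 96 h for T. mentagrophytes. MIC is the lowest concentration inhibiting visible growth. MIC80 is prominent growth inhibition, also called MEC for Aspergillus.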

[3] = tested on: Aspergillus fumigatus; test: Antifungal activity against Aspergillus fumigatus MF5668 assessed as inhibition of fungal growth after 48 hrs in presence of 50% human serum; assay type: functional; settings: MF5668, 48 h; outline: as §1
[4] = tested on: Aspergillus fumigatus; test: Antifungal activity against Aspergillus fumigatus MF5668 assessed as inhibition of fungal growth after 48 hrs; assay type: functional; settings: MF5668, 48 h
Outline: (§2)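 Broth dilution against each fungal strain. Inoculum 10^5 CFU/mL, compound in 2-fold serial dilution in growth medium at 37 °C. MIC is the lowest concentration inhibiting visible growth; MIC80 (prominent inhibition, MEC for Aspergillus) also read. Incubation 24 h, except 48 h for A. fumigatus.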

[5] = tested on: Candida tropicalis; test: Antifungal activity against Candida tropicalis MY1012 assessed as inhibition of fungal growth after 24 hrs; assay type: functional; settings: MY1012, 24 h; outline: as §2
[6] = tested on: Pichia kudriavzevii; test: Antifungal activity against Candida krusei ATCC 6258 assessed as inhibition of fungal growth after 24 hrs; assay type: functional; settings: ATCC 6258, 24 h; outline: as §2
[7] = tested on: Clavispora lusitaniae; test: Antifungal activity against Candida lusitaniae MY1396 assessed as inhibition of fungal growth after 24 hrs; assay type: functional; settings: MY1396, 24 h; outline: as §1
[8] = tested on: Candida parapsilosis; test: Antifungal activity against Candida parapsilosis ATCC 22019 assessed as inhibition of fungal growth after 24 hrs; assay type: functional; settings: Lodderomyces parapsilosis, ATCC 22019, 24 h; outline: as §2
[9] = tested on: Nakaseomyces glabratus; test: Antifungal activity against Candida glabrata MY1381 assessed as inhibition of fungal growth after 24 hrs; assay type: functional; settings: MY1381, 24 h; outline: as §2
[10] = tested on: Candida albicans; test: Antifungal activity against Candida albicans MY1055 assessed as inhibition of fungal growth after 24 hrs in presence of 50% mouse serum; assay type: functional; settings: MY1055, 24 h
[11] = tested on: Candida albicans; test: Antifungal activity against Candida albicans MY1055 assessed as inhibition of fungal growth after 24 hrs; assay type: functional; settings: MY1055, 24 h; outline: as §2
[12] = tested on: Candida albicans; test: Induction of ATP release from cytoplasm of Candida albicans SC5314 at >MIC by Promega Bactiter Glo assay; assay type: functional, organism-based
Outline: (§3)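 ATP leaking from fungal cells exposed to compound was measured by BacTiter Glo luminescence per manufacturer's instructions, in parallel with whole-cell growth inhibition across a concentration series. Release was referenced to basal ATP release in the assay and to total ATP release for each strain.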

[13] = tested on: Candida albicans; test: Induction of ATP release from cytoplasm of Candida albicans isolate 2323 at >MIC by Promega Bactiter Glo assay; assay type: functional, organism-based; outline: as §3
[14] = tested on: Candida albicans; test: Induction of ATP release from cytoplasm of Candida albicans isolate 2323 at 0.1 to 25 ug/ml by Promega Bactiter Glo assay; assay type: functional, organism-based
Outline: (§4)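 Release of cytoplasmic ATP from whole C. albicans cells (strains 2323 and SC5314) exposed to compound, measured with the BacTiter Glo luminescence kit per manufacturer's instructions. Read alongside whole-cell growth inhibition in the same strains, and compared with basal ATP release and total releasable ATP for each strain.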

[15] = tested on: Candida albicans; test: Induction of ATP release from cytoplasm of Candida albicans SC5314 at 0.1 to 25 ug/ml by Promega Bactiter Glo assay; assay type: functional, organism-based; outline: as §4
[16] = tested on: Candida albicans; test: Antifungal activity against Candida albicans expressing DIP5 deletion mutant assessed as inhibition of fungal growth; assay type: functional, organism-based
[17] = tested on: Candida albicans; test: Antifungal activity against Candida albicans expressing CRZ1 deletion mutant assessed as inhibition of fungal growth; assay type: functional, organism-based
[18] = tested on: Candida albicans; test: Antifungal activity against Candida albicans expressing CMD1 deletion mutant assessed as inhibition of fungal growth; assay type: functional, organism-based
[19] = tested on: Candida albicans; test: Induction of ATP release from cytoplasm of Candida albicans isolate 2323 at 0.2 to 50 ug/ml by Promega Bactiter Glo assay; assay type: functional, organism-based; outline: as §4
[20] = tested on: Candida albicans; test: Induction of ATP release from cytoplasm of Candida albicans SC5314 at 0.2 to 50 ug/ml by Promega Bactiter Glo assay; assay type: functional, organism-based; outline: as §4
[21] = tested on: Candida albicans; test: Antifungal activity against Candida albicans expressing RTA1+/- gene assessed as inhibition of fungal growth; assay type: functional, organism-based
[22] = tested on: Candida albicans; test: Antifungal activity against Candida albicans expressing AUR+/- gene assessed as inhibition of fungal growth; assay type: functional, organism-based
[23] = tested on: Mus musculus; test: Toxicity in DBA/2N mouse assessed as induction of lethality at 6.25 mg/kg, ip; assay type: organism-based; parameters: dose 6.25 mg/kg, route intraperitoneal; settings: in vivo
[24] = tested on: Mus musculus; test: Toxicity in DBA/2N mouse assessed as induction of lethality at >12.5 mg/kg, ip; assay type: organism-based; settings: in vivo

For `CCCCCCCCCCCCC(C)(O)C(O)CC(=O)N[C@@H](CO)C(=O)N[C@@H](C)C(=O)N[C@@H](CC(=O)O)C(=O)N[C@@H](C)C(=O)N[C@@H](CO)C(=O)N[C@@H](CO)C(=O)N[C@H](C(=O)O)[C@@H](C)O` (some centres undefined) (X1-SADASST-OH), the MIC [1] was over 32 µg/mL, the MIC [2] was over 32 µg/mL and the MIC [3] was over 32 µg/mL. It also gave an MIC [4] of over 32 µg/mL, an MIC [5] of over 32 µg/mL and an MIC [6] of over 32 µg/mL. It also gave an MIC [7] of over 32 µg/mL, an MIC [8] of over 32 µg/mL and an MIC [9] of over 32 µg/mL. The MIC [10] was over 32 µg/mL and the MIC [11] was over 32 µg/mL.
`C[C@@H]1[C@H](O)[C@@H](C)/C=C/C=C/C=C/C=C/C=C/C=C/C=C/[C@H](O[C@@H]2O[C@H](C)[C@@H](O)[C@H](N)[C@@H]2O)C[C@@H]2O[C@](O)(C[C@@H](O)C[C@@H](O)[C@H](O)CC[C@@H](O)C[C@@H](O)CC(=O)O[C@H]1C)C[C@H](O)[C@H]2C(=O)O` was tested, and the Activity [12] was “inactive” and the Activity [13] was “inactive”.
With `CCCCCCCCCCCCC(C)C1CC(=O)N[C@@H](C)C(=O)NC(CCO)C(=O)N[C@@H](CCC(=O)O)C(=O)NCC(=O)N[C@@H](CO)C(=O)N[C@H](CC(N)=O)C(=O)N[C@H]([C@H](C)O)C(=O)NC(CCO)C(=O)O1` (some centres undefined) (A[ξhSer]EGS[dN][dT][ξhSer]; linker N-C via X2) the Activity [14] was “inactive”, the Activity [15] was “inactive” and the “growth inhibition (GI)” value [16] was “inactive”. The “growth inhibition (GI)” value [17] was “Active” and the “growth inhibition (GI)” value [18] was “Active”.
In the case of `CCCCCCCCCCCC(C)(O)C1CC(=O)N[C@@H](CO)C(=O)N[C@H](C)C(=O)N[C@H](CC(=O)O)C(=O)N[C@@H](C)C(=O)N[C@H](CO)C(=O)N[C@H](CO)C(=O)N[C@H]([C@@H](C)O)C(=O)O1` (some centres undefined) [PHAEOFUNGIN], the Activity [19] is reported as “Active”, the Activity [20] is reported as “Active” and the “growth inhibition (GI)” value [16] is reported as “inactive”. For the same compound, the “growth inhibition (GI)” value [17] was “inactive”, the “growth inhibition (GI)” value [18] was “inactive” and the “growth inhibition (GI)” value [21] was “Active”. For the same compound, the “growth inhibition (GI)” value [22] was “Active”, the Activity [23] was “Non-toxic” and the Activity [24] was “Dose-dependent effect”. For the same compound, the MIC [1] was over 32 µg/mL, the MIC [2] was 4 µg/mL (≈ 4.49 µM) and the MIC [3] was over 32 µg/mL. The MIC [4] was 16 µg/mL (≈ 18 µM), the minimal effective concentration ([4]; read-out: MEC) was 8 µg/mL and the MIC [5] was over 32 µg/mL. For the same compound, the MIC [6] was over 32 µg/mL, the MIC80 [6] was 32 µg/mL (≈ 36 µM) and the MIC [7] was 32 µg/mL (≈ 36 µM). For the same compound, the MIC [8] was over 32 µg/mL, the MIC80 [8] was 32 µg/mL (≈ 36 µM) and the MIC [9] was over 32 µg/mL. For the same compound, the MIC [10] was over 32 µg/mL, the MIC [11] was 32 µg/mL (≈ 36 µM) and the MIC80 [11] was 16 µg/mL (≈ 18 µM).
`CC[C@H](C)C[C@H](C)CCCCCCCCC(=O)N[C@H]1C[C@@H](O)[C@@H](NCCN)NC(=O)[C@@H]2[C@@H](O)CCN2C(=O)[C@H]([C@H](O)CCN)NC(=O)[C@H]([C@H](O)[C@@H](O)c2ccc(O)cc2)NC(=O)[C@@H]2C[C@@H](O)CN2C(=O)[C@H]([C@@H](C)O)NC1=O` [CASPOFUNGIN] was tested, and the Activity [12] was “Active”, the Activity [13] was “Active” and the MIC [1] was over 32 µg/mL. The MIC [2] was 32 µg/mL (≈ 29.3 µM), the MIC [3] was 32 µg/mL and the MIC [4] was 32 µg/mL (≈ 29.3 µM). For the same compound, the MIC [6] was 1 µg/mL (≈ 0.915 µM), the MIC [7] was under 0.03 µg/mL and the MIC [8] was 0.5 µg/mL (≈ 0.457 µM). For the same compound, the MIC [9] was 0.25 µg/mL (≈ 0.229 µM), the MIC [10] was 0.25 µg/mL and the MIC [11] was 0.5 µg/mL (≈ 0.457 µM).
